Source: PubChem
Compounds with a hit are over-represented: about 4.9% of the library has one in this group of screens.
NF-kB neuron act: NF-kB expression increase, human neuronal cells; NF-kB reporter expression; stronger effect = higher value; fold change at 12.5 µM; hit rate 1.6% among 190,000; AID 1239; in the data active = fold change above about 3.3
STAT1 activator: STAT1 signaling activation; NIH 3T3 STAT1-luciferase reporter, IFN-gamma, luminescence; 100% = IFN-gamma alone, no compound; activation (% of control), % at 5.5 µM; hit rate 2.6% among 200,000;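 active = activation above the screen-wide mean activation plus 3 SD, cut at about 130% in these data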
STAT3 inh: inhibitors of IL-6 induced STAT3 signaling | AID 862 | U3A cells, IL-6 STAT3-luciferase reporter, luminescence; host cell line lacks STAT1 | hit rate 0.89% among 190,000 | inhibition, % at 5.5 µM;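 active = inhibition above the mean inhibition across all screened compounds plus 3 SD, cut at about 44% in these data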
STAT3 activator: STAT3 signaling activation; U3A cells, IL-6 STAT3-luciferase reporter, luminescence; 100% = signal with IL-6 EC80 alone; activation (% of control), % at 5.6 µM; hit rate 0.91% among 190,000;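 active = activation above the screen-wide mean of compound activation plus 3 SD, cut at about 130% in these data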
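Material: human U3A cells carrying STAT3-luciferase construct. Measured by: reporter luminescence signal. Timing: compound 1 h, then IL-6 6 h at 37 °C.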
STAT1 inh: reduces IFN-gamma driven STAT1 reporter signal. hit rate 0.35% among 200,000. inhibition, % at 5.5 µM. AID 920. NIH 3T3 STAT1-luciferase reporter, luminescence;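 active = inhibition above a set limit, the mean inhibition across all tested compounds plus 3 SD, cut at about 34% in these data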
APP 5'UTR act: activates APP 5'UTR luciferase reporter | activation, % at 2 µM | SH-SY5Y APP 5'UTR luciferase reporter, luminescence; zero percent = DMSO vehicle wells | hit rate 1% among 190,000;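 active = activation above a set limit, based on mean plus 3 SD of controls, cut at about 140% in these data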
STAT1 act conf: STAT1 activation, confirmation assay; shares compounds with STAT1 activator; NIH 3T3 STAT1-luciferase reporter, IFN-gamma potentiation, luminescence; 100% = IFN-gamma EC80 alone, no compound; activation (% of control), % at 5.7 µM; hit rate 97% among 1,200; AID 1262;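 active = activation above a set limit carried over from the earlier primary STAT1 screen, cut at about 140% in these data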
NFkB act: activates NF-kappaB, counter-screen to STAT1 activators. HEK293T NF-kB luciferase reporter, TNF-alpha stimulated, luminescence; 100% = TNF-alpha with vehicle only. activation (% of control), % at 5.7 µM. hit rate 43% among 1,200. shares compounds with STAT1 activator. AID 1306;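 active = activation above the mean of solvent-only control wells plus 3 SD, set per campaign, cut at about 130% in these data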;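 note: TNF-alpha given at a submaximal dose yielding about 80% of full reporter signal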
STAT3 act 2: activates human STAT3, counter-screen to STAT1 activators | activation (% of control), % at 5.7 µM | hit rate 46% among 1,200 | U3A cells STAT3-luciferase reporter, IL-6, luminescence; cells lack STAT1; 100 = IL-6 alone, no compound effect | shares compounds with STAT1 activator;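 active = activation above the solvent-only control well mean plus 3 SD, set per plate batch, cut at about 110% in these data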;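 note: higher means more STAT3 reporter activation so hits are non-selective activators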
Large screens that a line does not name were inactive (follow-up assays come after a bar, where shown).

CCCc1ccc(OC(=O)c2cccs2)cc1	none
CN(c1ccccc1)c1ccc(/C=N/N2CCOCC2)cc1	NF-kB neuron act 6.8, STAT1 activator 172 | STAT1 act conf 197 | NFkB act inactive | STAT3 act 2 inactive
CCOc1ccc(NC(=O)c2csc3c2CCCC3)cc1	NF-kB neuron act 3.9, STAT1 activator 171 | STAT1 act conf 198 | NFkB act 139 | STAT3 act 2 inactive
Cc1cc(NC(=O)Nc2ccccc2F)ccc1Br	NF-kB neuron act 6.66, STAT1 activator 181.1, APP 5'UTR act 212.7 | STAT1 act conf 231.8 | NFkB act 141.1 | STAT3 act 2 111.6
N#Cc1c(NC(=O)c2ccccc2)sc2c1CCC2	NF-kB neuron act 3.8, STAT1 activator 168.6 | STAT1 act conf 191.4 | NFkB act inactive | STAT3 act 2 inactive
COc1ccc(C2CC(c3ccc4ccccc4c3)=NN2C(=O)COC(=O)C2CCC(=O)N2)cc1 (stereo not drawn)	STAT1 activator 183, APP 5'UTR act 258 | STAT1 act conf 247 | NFkB act 148 | STAT3 act 2 129
Cc1ccc2cc(CCNC(=O)c3ccco3)c(=O)[nH]c2c1C	NF-kB neuron act 3.87, STAT1 activator 155.5 | STAT1 act conf 200.9 | NFkB act 138.0 | STAT3 act 2 121.4
O=C(Nc1nc2ccc(F)cc2s1)c1cccs1	NF-kB neuron act 7.38, STAT1 activator 159.0 | STAT1 act conf 246.1 | NFkB act inactive | STAT3 act 2 inactive
Cc1cccc(S(=O)(=O)NCCC(=O)OCC(=O)Nc2ccc(C#N)cc2)c1	none
N#Cc1cc(Br)ccc1N=C1CCCN1c1ccccc1	none
COC(=O)c1ccc(/C=C(\C#N)c2ccccn2)cc1	NF-kB neuron act 7, STAT1 activator 204, APP 5'UTR act 148 | STAT1 act conf 225 | NFkB act 158 | STAT3 act 2 inactive
Cc1nnc2ccc(-c3ccc(NC(=O)c4ccco4)cc3)nn12	none
CC(C)C(=O)Nc1ccc(NC(=O)c2cccc(F)c2)cn1	none
CN(C)CCNC(=O)Nc1ccc(F)cc1F	none
CCc1ccc(N2CC(C(=O)N/N=C/c3cc([N+](=O)[O-])ccc3O)CC2=O)cc1 (stereo not drawn)	none
O=C(N=C1N=C2C=CC=CN2Cc2ccccc21)c1ccc(S(=O)(=O)N2CCOCC2)cc1	none
CCO[C@@H]1OC(C(=O)O)=C[C@H](c2ccc3c(c2)OCO3)[C@H]1CCCO	none (no result: STAT3 inh, STAT3 activator)
N#C/C(=C/c1ccc(N2CCOCC2)o1)C(=O)Nc1ccccc1	NF-kB neuron act 4.4, STAT1 activator 160, APP 5'UTR act 162 | STAT1 act conf 195 | NFkB act inactive | STAT3 act 2 inactive
O=C(Nc1ccc(-c2nc3ncccc3o2)cc1)c1ccco1	STAT1 activator 160 | STAT1 act conf 173 | NFkB act inactive | STAT3 act 2 inactive
N/C(=N\OC(=O)c1ccc2c(c1)OCO2)c1cccc(Br)c1	STAT1 activator 162 | STAT1 act conf 178 | NFkB act inactive | STAT3 act 2 111
S=C1NCCc2ccc(Cl)cc2C1c1ccccc1 (stereo not drawn)	none
COc1ccc2nc(-c3ccccc3)[nH]c2c1	NF-kB neuron act 5.5, STAT1 activator 153, APP 5'UTR act 178 | STAT1 act conf 199 | NFkB act inactive | STAT3 act 2 inactive
COc1ccc(-c2noc(-c3ccco3)n2)cc1OC	NF-kB neuron act 5.7, STAT1 activator 152 | STAT1 act conf 202 | NFkB act 137 | STAT3 act 2 119
